Experimental data of several laboratories.
Each line is one published result; the experiments were not run side by side.
Observed: metabolic stability

c1ccc(-c2nc(NCc3nccs3)c3ccccc3n2)nc1
microsomal CLint (mouse, liver microsomes): 224 µL/min/mg

CO[C@@H](C[C@H]1C(C)=CC[C@@H]2[C@]3(C)C[C@H](O[C@@H]4O[C@@H](C)[C@H](OC(=O)c5cccc(O)c5)[C@@H](O[C@@H]5O[C@H](CO)[C@@H](O)[C@H](O)[C@H]5NC(C)=O)[C@H]4O)[C@@H](O)C(C)(C)[C@H]3CC[C@]21C)[C@H](N)C(=O)O
hepatocyte CLint (mouse, hepatocytes; 1 µM): 4.69 µL/min/10⁶ cells

CC(=O)Nc1cc(Nc2cc(NC3CC3)n3ncc(C#N)c3n2)ccc1N1CCC[C@H](O)C1
scaled CLint (male CD-1 mouse, hepatocytes; 1 µM, serum-free): 30.7 L/h/kg

CC(=O)N(C)C1CCN(c2cc(F)cc(NC(=O)c3cc4c(F)ccc(C)c4[nH]3)c2)C1 (centres unmarked)
scaled CLint (mouse, hepatocytes; 0.5 µM, 1 h): 14.3 L/h/kg

Cc1cc(Cl)c(Cl)cc1NC(=O)c1cc([N+](=O)[O-])c(N2CCNCC2)cc1Cl
scaled CLint (CD-1 mouse, liver microsomes; 1 µM, 1 h, pH 7.4): 1.5 L/h/kg

CN[C@@H]1CCCN(c2ccc(Nc3cc(NC4CC4)n4ncc(C#N)c4n3)cc2NC(C)=O)C1
scaled CLint (male CD-1 mouse, hepatocytes; 1 µM, serum-free): 9.72 L/h/kg

N#Cc1ccccc1-c1nc(N2CCC(c3ccccn3)C2)c2ccccc2n1 (centres unmarked)
microsomal CLint (mouse, liver microsomes): 717 µL/min/mg

O=C(Nc1ccc(Cl)c(Cl)c1)c1ccc(N2CCNCC2)c([N+](=O)[O-])c1
scaled CLint (CD-1 mouse, liver microsomes; 1 µM, 1 h, pH 7.4): 0.72 L/h/kg

Cc1ccc(F)c2cc(C(=O)N[C@@H]3CCC[C@H](N4CCOCC4)C3)[nH]c12
scaled CLint (mouse, hepatocytes; 0.5 µM, 1 h): 130 L/h/kg

c1ccc(-c2nc(Nc3ccn4nccc4c3)c3ccccc3n2)nc1
microsomal CLint (mouse, liver microsomes): 325 µL/min/mg

O=C(Nc1cncc(-c2nc3ccccc3s2)c1)c1cc([N+](=O)[O-])c(N2CCNCC2)cc1Cl
scaled CLint (CD-1 mouse, liver microsomes; 1 µM, 1 h, pH 7.4): 0.6 L/h/kg
